Screening data as filed in PubChem.
ABCB1 inh – inhibitors of human ABCB1 transporter, ABCG2 counter-screen; CCRF-Adr cells, JC-1 efflux, flow cytometry; 190,000 compounds, 0.067% hits; AID 1326; inhibition, % at 6.6 µM; P08183; in the data active = inhibition above about 40%;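 note: 0% = vehicle and 100% = reference inhibitor; higher value means more JC-1 retained so stronger ABCB1 efflux block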
Arbovirus inh – arbovirus infection inhibition; arbovirus infection cell-based antiviral screen; inhibition, % at 10 µM; 200,000 compounds, 0.37% hits; AID 1251; in the data active = inhibition above about 30%
ABCG2 inh – inhibitors of human ABCG2 transporter, ABCB1 counter-screen. Q9UNQ0. IgMXP3 cells, JC-1 efflux, flow cytometry. inhibition, % at 6.6 µM. 190,000 compounds, 0.1% hits. AID 1325;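 active = inhibition above 80%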;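 note: 0% = DMSO and 100% = nicardipine control wells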
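Measure – % inhibition of efflux relative to nicardipine and DMSO · Test system – ABCG2 IgMXP3 and barcoded ABCB1 CCRF-Adr cell mix · Control set – nicardipine as high control, DMSO as low control · Compound – one concentration, 6.6 µM final · Signal – flow cytometry of retained JC-1 fluorescence · Timing – 10 min exposure at 25 °C with rotation, no wash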
RAM inhibit – yeast RAM network inhibition. S. cerevisiae dse1pr::URA3 reporter, 5-FOA growth OD615, 2 d; analog-sensitive cbk1-as2 kinase mutant strain. inhibition, % at 50 µM. 190,000 compounds, 1.8% hits. AID 868;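 active = inhibition above a set limit, 3 SD over mean compound inhibition, cut at about 8.4% in these data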;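 note: 0% = DMSO-only wells with no growth and 100% = 10 µM 1-NA-PP1 full growth; inhibition rescues growth on 5-FOA so higher OD means more RAM inhibition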
Active calls of the source: *. Hits are enriched below; roughly 2.3% of the tested compounds scored in any of these assays.

SMILES | ABCB1 inh | Arbovirus inh | ABCG2 inh | RAM inhibit
COc1ccc(Cn2c(C)c(C)c(C#N)c2NC(=O)Nc2cccc(C)c2)cc1 | 2 | 52* | 21 | 2
O=C(NC(=S)N1CCN(c2ccc(C(F)(F)F)cc2[N+](=O)[O-])CC1)c1cccs1 | 0 | -27 | 13 | 3
CCCC(=O)Nc1nc(-c2ccc(Cl)s2)cs1 | 0 | 14 | 1 | 4
CCOc1ccccc1NC(=O)CCN(c1ccc(C)cc1)S(=O)(=O)c1ccccc1 | 2 | -5 | 20 | 9.2*
COc1cc2c(cc1OC)C1(Nc3c-2c(C)nn3-c2ccccc2)C(=O)Nc2ccccc21 (stereo not drawn) | 2 | -5 | 4 | 9.3*
CCCc1cc(C(=O)Nc2cc(Br)ccc2O)no1 | 0 | 35* | 1 | 2
Cn1c(N)c(Br)c(-c2ccc(F)cc2)c(C#N)c1=O | 1 | 6 | 15 | 2
COc1ccc(-n2cc3c(-c4cccc(Br)c4)nnc(C)c3n2)cc1 | 2 | -22 | 4 | 11*
COCc1ccc(CN2CCCC(CO)(Cc3ccccc3C)C2)o1 (stereo not drawn) | 0 | -2 | 9 | 1
CCOC(=O)c1oc2ccccc2c1CSc1nnnn1-c1ccccc1 | -1 | 2 | 10 | 7
O=C1CSC(=Nc2ccccc2)N1Cc1ccccc1 | 1 | 3 | 1 | -1
CCOC(=O)c1cc(-c2ccccc2)sc1NC(=O)CSc1nnnn1C | -1 | 6 | 0 | 8.4*
Cc1ccc(C)c(N=Nc2nc3ccccc3n2C)c1 | 3 | 4 | 35 | -1
Cc1ccc2nc(NC(=O)C3CCN(S(=O)(=O)c4cnc[nH]4)CC3)sc2c1 | 0 | 31* | 1 | 11*
COc1ccccc1NC(=S)NCCSc1ccc(C)cc1 | 0 | 34* | 5 | 3
CCNC(=O)/C(=C/c1ccc2c(c1)OCO2)NC(=O)c1ccc(Br)cc1 | 0 | -5 | 2 | 3
COc1ccccc1/C=C(/C(=O)OCC(N)=O)c1ccccc1 | 0 | 1 | 8 | -1
CCCCCNc1nc(N2CCCC2)c2c(c1C#N)CCN(C)C2 | 1 | -30 | 2 | 0
O=C(COc1ccccc1)NCCSCc1ccc(Cl)cc1 | 0 | 5 | 3 | 9.9*
CCN(CC)c1ccc(/C=C2\C(=O)c3ccc(C(=O)O)cc3C2=O)cc1 | 88* | -3 | 135* | 10*
COc1cc([N+](=O)[O-])ccc1NC(=O)CCCOc1cc(C)ccc1C | 0 | -7 | 7 | 9.9*
CCCCn1ccnc1C(=O)c1cccc(S(=O)(=O)N2CC(C)CC(C)C2)c1 (stereo not drawn) | 1 | 7 | 2 | 8.7*
Cc1ccc(CCc2nnc(SCC(=O)Nc3cc(Cl)ccc3Cl)n2-c2ccccc2)o1 | 2 | -10 | 4 | 9.7*
COc1ccc2nc(NC(=O)C3=NN(c4ccccc4)C(=O)CC3)sc2c1 | 0 | 48* | 0 | 2
Cc1ccc(N(CCC(=O)O)S(=O)(=O)c2ccccc2)cc1 | 0 | 15 | 2 | 1
SMILES | ABCB1 inh | Arbovirus inh | ABCG2 inh | RAM inhibit
COC(=O)c1c(NC(=O)c2ccc(C)o2)sc2c1CCCCC2 | 1 | 5 | 6 | 4
COc1ccccc1CNC(=O)C/C(C)=N/NC(=O)Cc1ccccc1 | 0 | -2 | 0 | 1
C=C(C)c1cccc(C(C)(C)NC(=O)N2CCN(C)CC2)c1 | 0 | 8 | 5 | 1
COc1ccc(-c2nn(-c3ccccc3)cc2/C=N/NC(=O)c2cccc(S(=O)(=O)Nc3ccccc3Cl)c2)cc1 | 0 | -18 | -3 | 2
O=C(NCc1ccc(F)cc1)c1ccccc1OCc1ccccc1 | 3 | -14 | 67 | 10*
CCOc1cc(/C=N/NC(=O)NN(C)c2ncc(C(F)(F)F)cc2Cl)ccc1O | 0 | 1 | 0 | 1
O=C(NC1CCCC1)C(c1cccs1)N(Cc1ccco1)C(=O)c1csnn1 (stereo not drawn) | 0 | -4 | 0 | 1
CCOC(=O)c1c(NC(=O)CSc2nc3ccccc3o2)sc(C(C)=O)c1C | 0 | 1 | 1 | 9.2*
Cc1ccc(-n2c(O)c(C=Nc3ccccc3-c3n[nH]c(=S)[nH]c3=O)c3ccccc3c2=O)cc1C | -1 | 26 | -4 | 7
Cc1ccc(Cn2c(C)cc3c(c2=O)C(c2cccs2)C(C#N)=C(N)O3)cc1 (stereo not drawn) | 0 | -4 | 0 | 8.7*
CN(C[C@H](CC1CCCCC1)N(C[C@H](Cc1ccccc1)N(CCc1ccccc1)N=O)N=O)N=O | 1 | -1 | 1 | 11*
O=C(NCc1ccccc1)c1cccc(COc2ccccc2Cl)c1 | 0 | -13 | 3 | 8.6*
Cc1cc(C)c(C#N)c(SCC2COc3ccccc3O2)n1 (stereo not drawn) | 0 | 0 | 6 | 8.5*
COc1ccccc1C(=O)NCc1ccccc1 | 1 | 1 | 7 | 0
CCc1nnc(NC(=O)c2cc3ccccc3oc2=O)s1 | 0 | 65* | 0 | 1
Cc1ccc(/C=C/C(=O)c2cc(Br)ccc2OC(=O)c2ccco2)cc1 | 1 | -24 | 4 | 11*
CC12C(=O)N(c3cccc4cccnc34)C(=O)C1C1C=CC2C1 (stereo not drawn) | 0 | 4 | 0 | 1
CCOC(=O)C1CCN(C(=O)CNC(=O)OC(C)(C)C)CC1 | 0 | 4 | 1 | 0
CCOC(=O)c1cc(-c2ccccc2)sc1NC(=O)CC(C)C | 1 | -12 | 13 | 0
CC(Sc1nc(-c2ccccc2)cc(C(F)(F)F)n1)C(=O)Nc1sc2c(c1C#N)CCC2 (stereo not drawn) | 6 | -5 | 2 | 10.0*
Cc1cc(C(=O)N/N=C/c2c(C)n(C)c3ccccc23)n[nH]1 | 0 | 7 | -4 | 0
O=C(c1ccc(Cl)c(Cl)c1)N1CCC(=O)N(C(COCc2cccc(C(F)(F)F)c2)Cc2ccccc2)CC1 (stereo not drawn) | 11 | -22 | 19 | 9.0*
Cc1ccc2cc(C#N)c(NCc3ccccc3)nc2c1 | 0 | -3 | 0 | 6
N#Cc1nc(COc2ccccc2)oc1N1CCC(Cc2ccccc2)CC1 | 0 | 12 | 2 | 11*
CCCC[C@H](CN(N=O)[C@@H](Cc1ccccc1)CN(C)N=O)N(CCc1ccccc1)N=O | 1 | 5 | 1 | 8.9*
O=C(NCCC(c1ccccc1)c1ccccc1)c1ccc(Br)o1 | 0 | -6 | 0 | 10*
CS(=O)(=O)n1nc(OC(=O)c2cccc3ccccc23)cc1N | 1 | -11 | 4 | 1
C#CCn1c(=NC(=O)c2cc(-c3cccs3)nc3ccccc23)sc2cc(S(N)(=O)=O)ccc21 | -1 | -5 | -2 | 9.7*
COc1cc(Cl)c(C)cc1NC(=O)CCCn1c(=O)oc2ccccc21 | 1 | -3 | 11 | 1
O=C(CNC(=O)c1ccccc1Cl)OCC(=O)N1CCc2ccccc21 | 1 | 10 | 3 | 4
